Screens: PubChem BioAssay, several laboratories
NCF1 inh = inhibitors of human p47phox binding; P14598; p47phox/p22phox peptide binding, fluorescence polarization, 2 h; inhibition, % at 24.7 µM; 220,000 compounds, 0.53% hits;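 active means inhibition above about 30%, limit read from the data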
Insulin prom up = MIN6 insulin promoter up-regulation. 190,000 compounds, 0.3% hits. MIN6 insulin promoter-GFP reporter, high-content imaging; stronger effect = higher value. z-score at 5 µM;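 active means z-score above 3 at 5 µM with at least 500 cells counted in the well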
TNAP inh hiacc = inhibitors of human TNAP at high phosphate acceptor concentration; purified TNAP, CDP-star luminescence, 1 M DEA; 200,000 compounds, 0.03% hits; inhibition, % at 20 µM; AID 1135; P05186;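 active means over 50% inhibition of tissue-nonspecific alkaline phosphatase at 20 µM in the single-dose screen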
Target sequence (P05186 whole entry, looked up): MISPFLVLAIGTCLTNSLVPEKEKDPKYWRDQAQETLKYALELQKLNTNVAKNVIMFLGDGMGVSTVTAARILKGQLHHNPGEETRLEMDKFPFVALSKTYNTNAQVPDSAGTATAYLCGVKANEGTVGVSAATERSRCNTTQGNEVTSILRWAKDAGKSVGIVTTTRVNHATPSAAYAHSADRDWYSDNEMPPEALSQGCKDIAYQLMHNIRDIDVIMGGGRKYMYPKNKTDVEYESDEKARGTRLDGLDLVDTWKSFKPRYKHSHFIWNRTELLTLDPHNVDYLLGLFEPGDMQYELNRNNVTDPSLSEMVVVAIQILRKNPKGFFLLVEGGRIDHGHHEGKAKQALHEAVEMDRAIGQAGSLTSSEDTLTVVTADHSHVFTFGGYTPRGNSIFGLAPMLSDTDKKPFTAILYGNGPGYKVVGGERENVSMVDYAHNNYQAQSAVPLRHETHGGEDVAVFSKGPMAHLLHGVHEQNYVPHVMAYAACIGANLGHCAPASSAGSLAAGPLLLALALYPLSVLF
TNAP act hiacc = activators of human TNAP at high phosphate acceptor concentration. P05186. purified TNAP, CDP-star luminescence, 1 M DEA, 30 min; stronger effect = higher value; 0 = EDTA background, 1 = DMSO-only activity. activation factor at 20 µM. 200,000 tested, under 10 active;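 active means activation factor at least 2 at 20 µM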
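Assay system: human TNAP; Input: enzyme diluted 1/800 final; Reagent: CDP-star luminogenic substrate at 100 µM final; Timing: 30 min, room temperature; Signal: luminescence; Evaluation: TNAP activation factor scaled between EDTA and DMSO control wells.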
Autophagy mod = alters autophagy in cells | MEF GFP-LC3 puncta imaging; test concentration mostly 10 µM | calls only at 10 µM (by protocol) | 190,000 compounds, 0.98% hits;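 active means percentage of spot-positive cells more than 3 SD above its plate mean, without a fluorescence outlier flag or 80% toxicity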
TNAP inh noacc = blocks human TNAP activity with no phosphate acceptor present; P05186; purified TNAP, CDP-star luminescence, 30 min; inhibition, % at 20 µM; 200,000 compounds, 0.26% hits;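 active means tissue-nonspecific alkaline phosphatase inhibition above about 50% at 20 µM in the single-dose screen, limit read from the data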
Each line names hits and unclear results; the compound was inactive in the other large screens. Most compounds without a hit are left out; they make up all but 1.8% or so of the library.

CC(C)C(=O)Nc1cc(C(F)(F)F)ccc1-n1ccnc1	none
C=CCN1c2ccccc2[C@]23C[C@@H](C(=O)OC)N(C(=O)NCCC)C2=NC(C(=O)OC)=C(C(=O)OC)[C@H]13	none (no result: TNAP inh hiacc, TNAP act hiacc, Autophagy mod, TNAP inh noacc)
C/C(N)=C(/C#N)C(=O)CSc1ccccc1F	none
CC[n+]1c(/C=C/c2ccc(N(C)C)cc2)ccc2ccccc21	Insulin prom up inconclusive, TNAP inh hiacc 60, TNAP inh noacc 60
CCO[C@@H]1OC(C(=O)NCc2nc3ccccc3[nH]2)=C[C@H](C)[C@H]1CCCO	NCF1 inh 44.9
COc1ccc(N2C(=O)C(CN3CCN(C)CC3)C2c2ccccc2)cc1 (stereo unspecified)	none
CCCN1C(=O)c2cccc3c(N4CCCCC4)ccc(c23)C1=O	Autophagy mod active (no result: Insulin prom up)
O=c1c(Cl)nc2cc(Cl)ccc2n1CCNc1ncc(C(F)(F)F)cc1Cl	Autophagy mod active
COc1ccc(OC)c(S(=O)(=O)Nc2c(C)cccc2C)c1	none
CNc1ccc(C(O)(C(F)(F)F)C(F)(F)F)cc1C(O)(C(F)(F)F)C(F)(F)F	none
O=C(Cn1cc2c(n1)CCCCC2)NCc1ccccn1	NCF1 inh 43
O=C(Nc1cc(S(=O)(=O)N2CCCCC2)ccc1Cl)c1ccccc1NS(=O)(=O)c1ccc(F)cc1	Autophagy mod active
O=C(OCCN1C(=O)c2cccc3c(N4CCOCC4)ccc(c23)C1=O)c1cc(Cl)cc(Cl)c1	Autophagy mod active
CC[n+]1ccc(C[n+]2ccccc2)c2ccccc21	NCF1 inh 78.8
CCOC(=O)Cn1c2ccc(OC)cc2c2nc3ccccc3nc21	Autophagy mod active
CC(=O)Nc1cccc(-c2cn3ccccc3n2)c1	none
O=C(O)C1CSC(c2ccccc2Cl)N1C(=O)c1ccc(Cl)cc1 (stereo unspecified)	NCF1 inh 87
O=C(N/N=C/c1ccc2c(c1)OCO2)c1sc2cc(Cl)ccc2c1Cl	NCF1 inh 31
